Results as given in ChEMBL document CHEMBL4041482, “Synthesis, evaluation, and CoMFA study of fluoroquinophenoxazine derivatives as bacterial topoisomerase IA inhibitors” (Eur J Med Chem, 2017).
≈ marks a conversion by molar mass, not a printed value.

Legend:
Bacillus spizizenii = assay: Antibacterial activity against Bacillus subtilis ATCC 6633 by microdilution method; type: functional
Outline: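 Broth microdilution per standard protocol in cation-adjusted Mueller-Hinton broth; MIC taken as lowest inhibiting concentration.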

Escherichia coli [1] = assay: Antibacterial activity against Escherichia coli BAS3023 harboring imp mutant by microdilution method; type: functional
Outline: (§1)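 MICs determined by standard broth microdilution in cation-adjusted Mueller-Hinton Broth; E. coli BAS3023 carries an imp mutation conferring membrane permeability to small molecules, MG1655 K12 is wild type.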

Escherichia coli [2] = assay: Antibacterial activity against Escherichia coli K12 MG1655 by microdilution method; type: functional; settings: K-12 substr. MG1655; outline: as §1
[3] = Inhibition of recombinant Escherichia coli topoisomerase 1a expressed in Escherichia coli assessed as reduction in enzyme-mediated relaxation of supercoiled pBAD/Thio DNA preincubated with enzyme followed by substrate addition measured after 30 mins by ethidium bromide staining based agarose gel electrophoresis method
[4] = tested on: Mycobacterium tuberculosis; assay: Antimycobacterial activity against Mycobacterium tuberculosis H37Rv after 7 days by microplate alamar blue assay; type: functional; settings: 168 h
[5] = Inhibition of human topoisomerase type 1B assessed as reduction in enzyme-mediated relaxation of supercoiled pBAD/Thio DNA after 30 mins by agarose gel electrophoresis method
Outline: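 Human topoisomerase I, 0.5 U, in manufacturer's reaction buffer; enzyme mixed with compound before 200 ng supercoiled pBAD/Thio plasmid added, 20 μL final. 37 °C for 30 minutes; stopped with SDS/bromophenol blue/glycerol buffer; agarose gel electrophoresis read-out.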

[6] = Inhibition of recombinant Escherichia coli DNA gyrase expressed in Escherichia coli assessed as reduction in enzyme-mediated supercoiling of relaxed circular DNA preincubated with enzyme followed by substrate addition measured after 30 mins by agarose gel electrophoresis method
[7] = biological target: DNA topoisomerase 2-alpha (Homo sapiens, UniProt P11388); assay: Inhibition of human topoisomerase-2alpha assessed as reduction in enzyme-mediated decatenation using kinetoplast DNA as substrate after 15 mins by ethidium bromide staining based agarose gel electrophoresis method
Vero = assay: Cytotoxicity against African green monkey Vero cells assessed as reduction in cell viability after 72 hrs by MTS assay; type: cell-based; settings: Chlorocebus sabaeus
[8] = Selectivity index, ratio of IC50 for African green monkey Vero cells to MIC for Mycobacterium tuberculosis H37Rv; type: toxicity
Outline: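 SI computed as cytotoxic IC50 against Vero cells divided by MIC against M. tuberculosis; Mtb MIC from modified microplate Alamar blue assay.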

Chain of DNA topoisomerase 2-alpha (P11388 whole entry): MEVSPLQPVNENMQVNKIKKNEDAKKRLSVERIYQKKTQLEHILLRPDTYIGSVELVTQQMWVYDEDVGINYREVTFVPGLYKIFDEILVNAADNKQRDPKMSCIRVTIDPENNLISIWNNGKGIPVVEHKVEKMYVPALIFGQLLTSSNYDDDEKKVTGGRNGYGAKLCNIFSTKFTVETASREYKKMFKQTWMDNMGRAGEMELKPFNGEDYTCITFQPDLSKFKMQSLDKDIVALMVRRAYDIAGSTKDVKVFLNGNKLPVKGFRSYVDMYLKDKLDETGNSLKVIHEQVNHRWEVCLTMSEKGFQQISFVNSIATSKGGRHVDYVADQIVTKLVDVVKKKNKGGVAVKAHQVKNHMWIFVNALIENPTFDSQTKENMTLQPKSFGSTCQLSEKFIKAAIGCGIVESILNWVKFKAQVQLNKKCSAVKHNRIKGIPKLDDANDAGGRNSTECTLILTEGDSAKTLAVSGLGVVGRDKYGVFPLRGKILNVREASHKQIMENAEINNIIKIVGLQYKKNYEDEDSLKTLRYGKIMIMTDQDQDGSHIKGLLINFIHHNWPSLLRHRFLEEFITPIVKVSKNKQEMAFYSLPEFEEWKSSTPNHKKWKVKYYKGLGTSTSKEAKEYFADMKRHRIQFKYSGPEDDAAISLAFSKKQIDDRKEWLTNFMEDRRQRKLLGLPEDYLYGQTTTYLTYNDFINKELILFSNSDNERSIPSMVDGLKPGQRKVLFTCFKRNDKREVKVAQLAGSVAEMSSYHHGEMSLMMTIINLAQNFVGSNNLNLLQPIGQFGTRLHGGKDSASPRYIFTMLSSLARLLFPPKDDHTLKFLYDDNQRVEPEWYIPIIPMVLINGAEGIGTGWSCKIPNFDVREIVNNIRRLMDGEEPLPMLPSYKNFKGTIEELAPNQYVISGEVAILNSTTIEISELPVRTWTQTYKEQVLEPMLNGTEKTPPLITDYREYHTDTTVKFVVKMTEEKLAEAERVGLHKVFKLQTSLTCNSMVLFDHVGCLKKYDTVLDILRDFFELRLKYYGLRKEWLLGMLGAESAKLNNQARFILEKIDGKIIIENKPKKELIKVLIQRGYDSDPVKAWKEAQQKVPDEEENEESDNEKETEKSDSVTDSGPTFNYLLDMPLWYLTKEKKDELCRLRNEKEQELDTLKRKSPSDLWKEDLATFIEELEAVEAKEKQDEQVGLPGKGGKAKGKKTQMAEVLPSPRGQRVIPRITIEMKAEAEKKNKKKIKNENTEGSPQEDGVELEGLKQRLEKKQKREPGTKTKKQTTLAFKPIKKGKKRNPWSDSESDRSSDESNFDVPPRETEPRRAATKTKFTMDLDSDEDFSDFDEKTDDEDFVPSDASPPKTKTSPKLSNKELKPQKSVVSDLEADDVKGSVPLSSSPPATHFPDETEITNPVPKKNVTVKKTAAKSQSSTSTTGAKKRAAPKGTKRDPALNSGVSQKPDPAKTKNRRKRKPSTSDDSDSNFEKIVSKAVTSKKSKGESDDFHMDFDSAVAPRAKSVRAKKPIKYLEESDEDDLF

For `Nc1ccc2c(c1)Oc1c(NC3CCCCC3)c(F)cc3c(=O)c(C(=O)O)cn-2c13`, the MIC (Bacillus spizizenii) was 12.5 µM (≈ 5.12 µg/mL), the MIC (Escherichia coli [1]) was 25 µM (≈ 10.2 µg/mL) and the MIC (Escherichia coli [2]) was greater than 200 µM. For the same molecule, the IC50 [3] was 3.9 µM and the pIC50 [3] was 5.41.
`N[C@H]1CCN(c2c(F)cc3c(=O)c(C(=O)O)cn4c3c2Oc2cc([N+](=O)[O-])ccc2-4)C1` gave an MIC (Bacillus spizizenii) of 0.78 µM (≈ 0.333 µg/mL), an MIC (Escherichia coli [1]) of 1.56 µM (≈ 0.665 µg/mL) and an MIC [4] greater than 50 µM. For the same molecule, the IC50 [5] was 7.8 µM, the MIC (Escherichia coli [2]) was greater than 200 µM and the IC50 [3] was 0.48 µM. The pIC50 [3] was 6.32, the IC50 [6] was 3.9 µM and the IC50 [7] was 1.95 to 3.9 µM. For the same molecule, the IC50 (Vero) was greater than 50 µM.
Work on `CC1CCN(c2c(F)cc3c(=O)c(C(=O)O)cn4c3c2Oc2cc(N)ccc2-4)CC1` yielded an MIC (Bacillus spizizenii) of 0.78 µM (≈ 0.319 µg/mL), an MIC (Escherichia coli [1]) of 3.12 µM (≈ 1.28 µg/mL) and an MIC (Escherichia coli [2]) greater than 200 µM. It also gave an IC50 [3] of 3.9 µM and a pIC50 [3] of 5.41.
Work on `CCOC(=O)c1cn2c3c(c(N4CCN(C)CC4)c(F)cc3c1=O)Oc1cc([N+](=O)[O-])ccc1-2` yielded an MIC (Bacillus spizizenii) of 50 µM (≈ 23.4 µg/mL), an MIC (Escherichia coli [1]) of 25 µM (≈ 11.7 µg/mL) and an MIC (Escherichia coli [2]) greater than 200 µM. The IC50 [3] was 1.95 µM and the pIC50 [3] was 5.71.
`CC(=O)c1ccc2c(c1)Oc1c(F)c(F)cc3c(=O)c(C(=O)O)cn-2c13` showed an MIC (Bacillus spizizenii) greater than 200 µM, an MIC (Escherichia coli [1]) greater than 200 µM and an MIC (Escherichia coli [2]) greater than 200 µM. For the same molecule, the IC50 [3] was 15.6 µM and the pIC50 [3] was 4.81.
Molecule `O=C(O)c1cn2c3c(c(F)c(F)cc3c1=O)Oc1cc([N+](=O)[O-])c(Cl)cc1-2` has an MIC (Bacillus spizizenii) of 3.12 µM (≈ 1.23 µg/mL), an MIC (Escherichia coli [1]) of 0.39 µM (≈ 0.154 µg/mL) and an MIC [4] of 29 µM (≈ 11.4 µg/mL). For the same molecule, the IC50 [5] was 31.2 µM, the MIC (Escherichia coli [2]) was 50 µM (≈ 19.7 µg/mL) and the IC50 [3] was 31.2 µM. For the same molecule, the pIC50 [3] was 4.51, the IC50 [6] was 62.5 µM and the IC50 (Vero) was greater than 127 µM.
`CCOC(=O)c1cn2c3c(c(F)c(F)cc3c1=O)Oc1cc(C(F)(F)F)ccc1-2` gave an MIC (Bacillus spizizenii) greater than 200 µM, an MIC (Escherichia coli [1]) greater than 200 µM and an MIC (Escherichia coli [2]) greater than 200 µM. It also gave an IC50 [3] of 125 to 250 µM and a pIC50 [3] of 3.6.
With `CC(C)(C)OC(=O)N[C@H]1CCN(c2c(F)cc3c(=O)c(C(=O)O)cn4c3c2Oc2cc(N)ccc2-4)C1` the MIC (Bacillus spizizenii) was 12.5 µM (≈ 6.21 µg/mL), the MIC (Escherichia coli [2]) was greater than 200 µM and the IC50 [3] was 3.9 µM. It also gave a pIC50 [3] of 5.41.
Molecule `Nc1ccc2c(c1)Oc1c(NC34CC5CC(CC(C5)C3)C4)c(F)cc3c(=O)c(C(=O)O)cn-2c13` has an MIC (Bacillus spizizenii) of 12.5 µM (≈ 5.77 µg/mL), an MIC (Escherichia coli [1]) of 3.12 µM (≈ 1.44 µg/mL) and an MIC [4] of 38.4 µM (≈ 17.7 µg/mL). The “Selectivity Index” value [8] was 0.8, the MIC (Escherichia coli [2]) was greater than 200 µM and the IC50 [3] was 3.9 to 7.8 µM. For the same molecule, the pIC50 [3] was 5.23 and the IC50 (Vero) was 30.7 µM.
`CCCCCCNc1c(F)cc2c(=O)c(C(=O)O)cn3c2c1Oc1cc(N)ccc1-3` showed an MIC (Bacillus spizizenii) greater than 200 µM, an MIC (Escherichia coli [1]) greater than 200 µM and an MIC (Escherichia coli [2]) greater than 200 µM. The IC50 [3] was 15.6 µM and the pIC50 [3] was 4.81.
`CCOC(=O)c1cn2c3c(c(F)c(F)cc3c1=O)Oc1cc(C#N)ccc1-2` gave an MIC (Bacillus spizizenii) of 200 µM (≈ 73.7 µg/mL), an MIC (Escherichia coli [1]) greater than 200 µM and an MIC (Escherichia coli [2]) greater than 200 µM. For the same molecule, the IC50 [3] was 31.2 µM and the pIC50 [3] was 4.51.
Work on `Nc1ccc2c(c1)Oc1c(N3CCOCC3)c(F)cc3c(=O)c(C(=O)O)cn-2c13` yielded an MIC (Bacillus spizizenii) of 0.19 µM (≈ 0.0755 µg/mL), an MIC (Escherichia coli [1]) of 0.19 to 0.39 µM (≈ 0.0755 to 0.155 µg/mL) and an MIC [4] of 3.5 µM (≈ 1.39 µg/mL). It also gave an MIC (Escherichia coli [2]) greater than 200 µM, an IC50 [3] of 0.97 µM and a pIC50 [3] of 6.01. It also gave an IC50 [6] of 7.8 µM and an IC50 (Vero) of 24.7 µM.
`O=C(O)c1cn2c3c(c(F)c(F)cc3c1=O)Oc1cc([N+](=O)[O-])ccc1-2` gave an MIC (Bacillus spizizenii) of 12.5 µM (≈ 4.5 µg/mL), an MIC (Escherichia coli [1]) of 0.78 µM (≈ 0.281 µg/mL) and an MIC (Escherichia coli [2]) of 200 µM (≈ 72 µg/mL). For the same molecule, the IC50 [3] was 15.6 µM and the pIC50 [3] was 4.81.
In the case of `Nc1ccc2c(c1)Oc1c(N3CC[C@@H](N)C3)c(F)cc3c(=O)c(C(=O)O)cn-2c13`, the MIC (Bacillus spizizenii) is reported as 12.5 µM (≈ 4.95 µg/mL), the MIC (Escherichia coli [1]) is reported as 6.25 µM (≈ 2.48 µg/mL) and the MIC [4] is reported as greater than 63.1 µM. The IC50 [3] was 0.48 to 0.97 µM, the pIC50 [3] was 6.14 and the IC50 (Vero) was greater than 63.1 µM.
